# Compound activity from PubChem.
# TAAR1 antagonist = human TAAR1 antagonism; Q96RJ0; CHO RD-HGA16 TAAR1, Fluo-8 calcium fluorescence, antagonist; inhibition, % at 3 µM; hit rate 1.5% among 360,000; AID 624466;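 active means inhibition above a per-plate cutoff, the mean inhibition of test compounds on that plate plus 3 SD, cut at about 49% in these data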;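 further: 0% = DMSO plus EC80 beta-PEA response and 100% = DMSO alone without agonist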
#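 Test system: hTAAR1-expressing CHO RD-HGA16 cells, Gα16-coupled; Probe or stimulus: EC80 β-phenethylamine stimulus; Compound dosing: single nominal final test compound concentration of 3 µM; Timing: 140 s kinetic read after compound, 140 s after agonist; Signal: Fluo-8 calcium-sensitive fluorescence; Measure: % inhibition of agonist calcium response; Controls: DMSO and EC80 PEA controls.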
# ANO1 block = blocks the mouse calcium-activated chloride channel TMEM16A; Q8BHY3; HEK293 TMEM16A/YFP iodide influx fluorescence, ionomycin; normalized B-score (activity score, 25-100; higher = stronger inhibition) at 10 µM; hit rate 1.2% among 310,000;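 active means ratio plate-corrected score three or more library SD toward inhibition, starting fluorescence score within five deviations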;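 further: score derived from kinetic fluorescence span divided by baseline fluorescence per well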
# ANO1 activ = activators or potentiators of mouse TMEM16A chloride channel | Q8BHY3 | HEK293 TMEM16A/YFP-H148Q/I152L, iodide quench fluorescence; active compounds read low | B-score at 10 µM | hit rate 0.3% among 340,000;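 active means fluorescence-ratio B-score plate-corrected deviation score at least 3 library SD below zero, with starting fluorescence score within 5 deviations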;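 further: channel opened by trigger with iodide after compound preincubation; score built on the fluorescence ratio of max minus min over baseline; more negative score means more quench and so TMEM16A activation or potentiation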
# CRFBP-R2 block = antagonists of CRF-binding protein/CRF-R2 receptor complex; HEK293 CRF-R2/CRF-BP, CRF-induced calcium fluorescence; inhibition, % at 11.8 µM; hit rate 0.59% among 350,000; AID 588475;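 active means inhibition of the ligand-induced calcium signal above about 50% at the single tested concentration, limit read from the data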
# CRFR2-BP ag = agonists of human CRF-binding protein/CRF-R2 receptor complex; HEK293 CRF-R2/CRF-BP, calcium dye fluorescence (FLIPR); percent of saturating CRF peptide response; activation, % at 13.2 µM; hit rate 0.46% among 350,000;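 active means activation of at least 50%, plus an integration ratio under a set limit after plate pattern correction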;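 further: plate controls were neutral control wells without compound for no effect and CRF at EC100 for full effect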
# TAAR1 ag = agonists of human TAAR1; Q96RJ0; CHO RD-HGA16 TAAR1, Fluo-8 calcium fluorescence; vehicle wells 0%, saturating PEA agonist 100%; activation, % at 3 µM; hit rate 0.99% among 360,000; AID 624467;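 active means activation above the mean activation of all test compounds in the run plus 3 SD, cut at about 38% in these data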
#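 test system = CHO RD-HGA16 cells carrying human TAAR1 plus Gα16 | schedule = 17-24 h seeding, 75 min 37 °C dye, 30 min RT | compound dosing = 3 µM single concentration | control set = DMSO and PEA EC100 | replicates = n 1 | signal = Fluo-8 fluorescence, 5 s baseline then 140 s kinetic read | measure = percent activation vs PEA EC100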
# TAAR1 ag confirm = confirmation of human TAAR1 agonists. shares compounds with TAAR1 ag. CHO RD-HGA16 TAAR1, Fluo-8 calcium fluorescence; scaled: DMSO 0%, maximal phenethylamine 100%. activation, % at 3 µM. hit rate 82% among 2,400;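 active means activation above a cutoff set at the run's mean compound activation plus 3 SD, cut at about 39% in these data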
# Ga16 nonsel ag = nonselective agonist in parental cells, TAAR1 agonist counter-screen; hit rate 50% among 2,400; shares compounds with TAAR1 ag; CHO-Ga16 parental, Fluo-8 calcium fluorescence; normalized to maximal ATP response, DMSO zero; activation, % at 3 µM;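 active means activation above the run cutoff, the mean activation over all tested wells plus 3 SD, cut at about 12% in these data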;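 further: 0% = DMSO wells and 100% = maximal ATP response on the peak over basal ratio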
# TAAR1 desensitize = TAAR1 response desensitization, agonist counter-screen | shares compounds with TAAR1 ag | CHO RD-HGA16 hTAAR1, Fluo-8 calcium, beta-PEA response inhibition | inhibition, % at 3 µM | hit rate 46% among 2,400 | AID 651951;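 active means inhibition above the run cutoff, the mean inhibition of all test compounds plus 3 SD, cut at about 49% in these data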;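 further: beta-PEA stimulus applied at its EC80; loss of beta-PEA calcium signal after compound pretreatment read as receptor desensitization; 0% = DMSO with beta-PEA at EC80 and 100% = DMSO alone without agonist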
# Ga16 nonsel ant = counter-screen for TAAR1 agonists: nonselective Ga16 antagonists. inhibition, % at 3 µM. shares compounds with TAAR1 ag. CHO-Ga16 ATP-induced calcium, Fluo-8 fluorescence. hit rate 39% among 2,400;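 active means inhibition above the plate's mean compound inhibition plus 3 SD, computed per plate, cut at about 22% in these data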;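 further: 0% = EC80 ATP with DMSO and 100% = DMSO wells without ATP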
# * marks the source's active call; other numbers are inactive results; i = inactive; . = no result shown. Hits are enriched below; roughly 3.9% of the tested compounds scored in any of these assays.
SMILES,TAAR1 antagonist,ANO1 block,ANO1 activ,CRFBP-R2 block,CRFR2-BP ag,TAAR1 ag,TAAR1 ag confirm,Ga16 nonsel ag,TAAR1 desensitize,Ga16 nonsel ant
Cc1ccc(NN2C(=O)C=C(c3ccccc3)C2=O)cc1,43,.,.,-91,33,52*,27,20*,26,44*
COc1ccc(Oc2cn[nH]c2-c2ccc(OCC(=O)NN)cc2O)cc1,2,i,i,-35,4,7,.,.,.,.
Cc1c(C(=O)N2CCc3ccccc3C2)oc2ccc(S(=O)(=O)N3CC(C)CC(C)C3)cc12 (stereo unspecified),.,i,i,-7,-1,.,.,3,.,4
C[C@H]1CN([C@@H](C)CO)C(=O)CCCn2cc(nn2)CO[C@@H]1CN(C)C(=O)c1ccc2ccn(C)c2c1,11,.,.,.,.,0,.,.,.,.
O=C(c1ccc2c(=O)n(Cc3ccccc3)c(=S)[nH]c2c1)N1CCOCC1,-5,i,i,-11,0,5,.,.,.,.
Fc1ccc(Nc2nc(NCc3ccco3)c3ccccc3n2)cc1,43,i,i,-9,0,70*,40*,23*,49*,39*
c1ccc2c(c1)ncn2CCCCOc1ccc2c(c1)CCC2,33,i,i,5,0,7,.,.,.,.
CCOC(=O)[C@]12CCC=C1N(CCC1=CCCCC1)C(=O)[C@H](CC(=O)NCCc1ccccc1OC)C2,.,.,.,.,.,.,.,1,.,-9
O=C(CNC(=O)c1ccccc1Br)N/N=C/c1cc(Br)ccc1O,6,i,i,-40,0,23,.,.,.,.
O=[N+]([O-])c1ccc(S(=O)(=O)NNC(=S)NCCc2ccccc2)cc1,-23,i,i,-4,0,52*,56*,3,6,7
O=C(O)CCc1nn2c3ccccc3n(CC(=O)c3cccs3)c2nc1=O,-4,i,i,-11,1,0,.,.,.,.
N#Cc1ccsc1NC(=O)CSc1ncn[nH]1,2,i,i,5,0,8,.,.,.,.
Fc1cc(F)c(C2SCCN2C(=S)Nc2cccc(C(F)(F)F)c2)c(F)c1 (stereo unspecified),3,i,i,-22,35,66*,52*,31*,56*,38*
Cc1nn(-c2ccccc2)c(Cl)c1C1C(C#N)=C(N)Oc2c1c(C)nn2-c1ccccc1 (stereo unspecified),25,i,i,-3,3,61*,58*,34*,36,25*
O=C(CNC(=O)c1cccc(F)c1)N/N=C/C=C/c1ccccc1,.,i,i,0,6,.,.,-1,.,5
CCCCc1nc(Cl)c(C#N)c2c1CCCC2,-1,i,i,-6,0,9,.,.,.,.
Cc1ccc(NC(=O)N2CCCC(c3ccccc3)C2)cc1 (stereo unspecified),21,i,.,12,0,49*,58*,-1,33,3
O=C1/C(=C\c2ccco2)SC(=S)N1Cc1ccccc1,6,i,i,-7,0,7,.,.,.,.
O=C(NCc1ccccn1)C1Nc2ccc(C(F)(F)F)cc2C2C=CCC12 (stereo unspecified),1,i,i,3,-1,5,.,.,.,.
CC(C)n1c(SCC(=O)NCc2ccco2)nnc1C1CC1,-1,i,i,-8,0,1,.,.,.,.
CSc1ccccc1OCc1cc(C(=O)NCCC2=CCCCC2)no1,-16,i,i,-1,3,55*,38*,7,89*,58*
CC1=C(C(=O)N(C)C)CC(CC(=O)NCCc2ccccn2)C(=O)N1CCCN1CCCC1=O (stereo unspecified),-9,.,.,12,2,49*,44*,0,6,10
O=C(C1CC1)N1CCc2cc(S(=O)(=O)NCc3ccccc3)ccc21,37,i,i,-3,0,68*,5,8,15,18
C[C@H]1[C@H](c2ccccc2)Oc2cccc(NCCc3ccccc3)c2S(=O)(=O)N1Cc1ccc(F)cc1,2,.,.,.,.,79*,70*,2,18,10
Nc1nc(Nc2ccc(Cl)cc2)nc2ccccc12,72*,i,i,-39,0,65*,84*,8,70*,5
SMILES,TAAR1 antagonist,ANO1 block,ANO1 activ,CRFBP-R2 block,CRFR2-BP ag,TAAR1 ag,TAAR1 ag confirm,Ga16 nonsel ag,TAAR1 desensitize,Ga16 nonsel ant
COc1cccc(C(=O)N[C@H](C(=O)N2CCC[C@H]2C(=O)NCCc2ccccc2Cl)C2CCCCC2)c1,55*,.,.,.,.,52*,79*,4,86*,5
Cc1cc(C)nc(N2CCC(C(=O)NCc3ccccc3)CC2)n1,-16,i,i,-2,-2,3,.,.,.,.
COc1ccc(-c2csc(Nc3ccccc3)[n+]2Cc2ccccc2)cc1,-21,i,i,12,1,1,.,.,.,.
NS(=O)(=O)c1ccc(CCNC(=O)c2cc3ccccc3oc2=O)cc1,2,i,i,2,0,8,.,.,.,.
Cc1ccc(C(=O)NNC(=S)NC(=O)c2ccccc2)cc1,106*,100*,i,-41,138*,167*,136*,92*,93*,79*
COc1ccc(NC(=S)NCCc2ccccc2)c(C)c1,-8,i,i,11,-2,0,.,.,.,.
Cc1cc(C)c2c(=O)n(CC(=O)Nc3ccc(Cl)cc3)sc2n1,80*,i,i,-9,4,87*,100*,61*,87*,68*
CN1C(=O)NC(c2ccccc2)C2=C1CN(CCc1ccccc1)C2=O (stereo unspecified),19,i,i,125*,0,58*,72*,2,54*,11
O=C(NNC(=S)NC(=O)c1ccc(Br)cc1)c1cccc([N+](=O)[O-])c1,35,i,i,30,35,135*,105*,88*,40,21
COC(=O)C(NC(=O)c1ccccc1Cl)(Nc1ncc(S(=O)(=O)c2ccc([N+](=O)[O-])cc2)s1)C(F)(F)F (stereo unspecified),43,i,i,-16,22,88*,57*,27*,43,29*
